The values below come from ChEMBL document CHEMBL1152997, “Prevalence of and molecular basis for tuberculosis drug resistance in the Republic of Georgia: validation of a QIAplex system for detection of drug resistance-related mutations” (2008).

Common to all, as to format: functional
For test [1], the system named is Mycobacterium tuberculosis. Briefly: Antimycobacterial activity against Mycobacterium tuberculosis clinical isolates from tuberculosis patient assessed as percent specific isolates at 40 ug/ml by absolute-concentration method.
Test [2] deals with Mycobacterium tuberculosis. Briefly: Antimycobacterial activity against Mycobacterium tuberculosis clinical isolates from tuberculosis patient assessed as percent sensitive isolates at 40 ug/ml by absolute-concentration method. Put shortly: (§1)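 Consecutive clinical M. tuberculosis isolates (196), Tbilisi, Jan–Mar 2006, primary culture on Lowenstein-Jensen medium. Suspension adjusted to 1 McFarland in sterile saline. 0.2 ml was plated onto drug-containing solid medium: a 10-fold dilution series for the 2, 4 and 40 µg/ml media, and a 100-fold dilution for the 0.2 µg/ml medium. Incubation at 37°C, 5–10% CO2, 28 days.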

The test system of test [3] is Mycobacterium tuberculosis. Briefly: Antimycobacterial activity against Mycobacterium tuberculosis clinical isolates from tuberculosis patient assessed as percent sensitive isolates at 0.2 ug/ml by absolute-concentration method. In short, it runs like this: as §1
For test [4], the system named is Mycobacterium tuberculosis. The test is described as follows: Antimycobacterial activity against Mycobacterium tuberculosis clinical isolates from tuberculosis patient assessed as percent specific isolates at 0.2 ug/ml by absolute-concentration method.
Test [5] relates to Mycobacterium tuberculosis. Briefly: Antimycobacterial activity against Mycobacterium tuberculosis clinical isolates from tuberculosis patient assessed as percent sensitive isolates at 4 ug/ml by absolute-concentration method. In short, it runs like this: as §1
The test system of test [6] is Mycobacterium tuberculosis. The test is described as follows: Antimycobacterial activity against Mycobacterium tuberculosis clinical isolates from tuberculosis patient assessed as percent specific isolates at 4 ug/ml by absolute-concentration method.
In test [7] the test system is Mycobacterium tuberculosis. The test is described as follows: Antimycobacterial activity against Mycobacterium tuberculosis clinical isolates from tuberculosis patient assessed as percent sensitive isolates at 2 ug/ml by absolute-concentration method. Put shortly:
as §1

Test [8] deals with Mycobacterium tuberculosis. Briefly: Antimycobacterial activity against Mycobacterium tuberculosis clinical isolates from tuberculosis patient assessed as percent specific isolates at 2 ug/ml by absolute-concentration method.

`CO[C@H]1/C=C/O[C@@]2(C)Oc3c(C)c(O)c4c(O)c(c(/C=N/N5CCN(C)CC5)c(O)c4c3C2=O)NC(=O)/C(C)=C\C=C\[C@H](C)[C@H](O)[C@@H](C)[C@@H](O)[C@@H](C)[C@H](OC(C)=O)[C@@H]1C` [RIFAMPIN]: the Activity in test [1] was 99.4%; in test [2], 94.5%.

As to `NNC(=O)c1ccncc1` [ISONIAZID], the Activity in test [3] is on record as 85.4%; in test [4] it was 96.1%.

For the compound `CN[C@@H]1[C@H](O[C@H]2[C@H](O[C@H]3[C@H](O)[C@@H](O)[C@H](N=C(N)N)[C@@H](O)[C@@H]3N=C(N)N)O[C@@H](C)[C@]2(O)C=O)O[C@@H](CO)[C@H](O)[C@H]1O` [STREPTOMYCIN], the Activity worked out at 69.6% in test [5] and 99.2% in test [6].

With `CC[C@@H](CO)NCCN[C@@H](CC)CO` [ETHAMBUTOL], the Activity in test [7] came out at 50%; in test [8] it was 98.9%.
